Laboratory results reported in ChEMBL document CHEMBL1129534, “Antitumor agents. 163. Three-dimensional quantitative structure-activity relationship study of 4'-O-demethylepipodophyllotoxin analogs using the modified CoMFA/q2-GRS approach” (J Med Chem, 1996).
Several values for one entry are separate records, joined by “and”; a condition that tells them apart may be missing. Equal entries are not always repeated.

biological target: DNA topoisomerase II (Homo sapiens) (UniProt P11388+Q02880); test: Compound tested for ability to form a cellular covalent topoisomerase II-DNA complex.; format: functional
Summary of the method: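 Read-out is intracellular covalent topoisomerase II–DNA complex formation, scored as the percentage of cellular protein–DNA complex formed (PCPDCF). For CoMFA modelling the values were transformed to ln(PCPDCF + 1).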

Question: Which Protein-DNA complex formation does the source give for `C=CCN[C@@H]1c2cc3c(cc2[C@@H](c2cc(OC)c(O)c(OC)c2)[C@H]2C(=O)OC[C@@H]21)OCO3` here?
Answer: 84.1%

Question: `COc1cc([C@@H]2c3cc4c(cc3[C@@H](Nc3cccc(Cl)c3)[C@H]3COC(=O)[C@H]23)OCO4)cc(OC)c1O` was tested. Which Protein-DNA complex formation did it give?
Answer: 51%

Question: Which Protein-DNA complex formation does the source give for `COC(=O)c1cccc(N[C@@H]2c3cc4c(cc3[C@@H](c3cc(OC)c(O)c(OC)c3)[C@H]3C(=O)OC[C@@H]32)OCO4)c1` here?
Answer: 249%

Question: With `COc1cc([C@@H]2c3cc4c(cc3[C@@H](Oc3ccc(F)cc3)[C@H]3COC(=O)[C@H]23)OCO4)cc(OC)c1O` as the compound, how does the Protein-DNA complex formation read?
Answer: 57%

Question: `COc1cc([C@@H]2c3cc4c(cc3[C@@H](Nc3cccc(CO)c3)[C@H]3COC(=O)[C@H]23)OCO4)cc(OC)c1O` was tested. Which Protein-DNA complex formation did it give?
Answer: 235%

Question: `COc1cc([C@@H]2c3cc4c(cc3[C@@H](NCc3cccc(Cl)c3)[C@H]3COC(=O)[C@H]23)OCO4)cc(OC)c1O` was tested. Which Protein-DNA complex formation did it give?
Answer: 159%

Question: With `COc1cc([C@@H]2c3cc4c(cc3[C@@H](Nc3ccc(N)cc3)[C@H]3COC(=O)[C@H]23)OCO4)cc(OC)c1O` as the compound, how does the Protein-DNA complex formation read?
Answer: 330%

Question: `CCOC(=O)c1ccc(N[C@@H]2c3cc4c(cc3[C@@H](c3cc(OC)c(O)c(OC)c3)[C@H]3C(=O)OC[C@@H]32)OCO4)cc1` was tested. Which Protein-DNA complex formation did it give?
Answer: 207%

Question: With `COc1cc([C@@H]2c3cc4c(cc3[C@@H](Nc3cccc(C(C)=O)c3)[C@H]3COC(=O)[C@H]23)OCO4)cc(OC)c1O` as the compound, how does the Protein-DNA complex formation read?
Answer: 150%

Question: `COc1cc([C@@H]2c3cc4c(cc3[C@H](O)[C@H]3COC(=O)[C@H]23)OCO4)cc(OC)c1O` was tested. Which Protein-DNA complex formation did it give?
Answer: 3.3%

Question: Which Protein-DNA complex formation does the source give for `COc1cc([C@@H]2c3cc4c(cc3[C@@H](NCc3ccc(C#N)cc3)[C@H]3COC(=O)[C@H]23)OCO4)cc(OC)c1O` here?
Answer: 284%

Question: How did the Protein-DNA complex formation turn out when `COc1cc([C@@H]2c3cc4c(cc3[C@@H](NCc3ccc(C(F)(F)F)cc3)[C@H]3COC(=O)[C@H]23)OCO4)cc(OC)c1O` was run?
Answer: 99%

Question: For `COc1cc([C@@H]2c3cc4c(cc3[C@@H](NCCN3CCCCC3)[C@H]3COC(=O)[C@H]23)OCO4)cc(OC)c1O`, which Protein-DNA complex formation is on record?
Answer: 183% and 190%

Question: `COc1cc([C@@H]2c3cc4c(cc3[C@@H](Nc3cc(C(F)(F)F)cc(C(F)(F)F)c3)[C@H]3COC(=O)[C@H]23)OCO4)cc(OC)c1O` was tested. Which Protein-DNA complex formation did it give?
Answer: 21%

Question: With `COc1cc([C@@H]2c3cc4c(cc3[C@@H](NCCN(C)C)[C@H]3COC(=O)[C@H]23)OCO4)cc(OC)c1O` as the compound, how does the Protein-DNA complex formation read?
Answer: 183% and 203%

Question: `COc1cc([C@@H]2c3cc4c(cc3[C@H](N)[C@H]3COC(=O)[C@H]23)OCO4)cc(OC)c1O` was tested. Which Protein-DNA complex formation did it give?
Answer: 8%

Question: `COc1cc([C@@H]2c3cc4c(cc3[C@@H](O)[C@H]3COC(=O)[C@H]23)OCO4)cc(OC)c1O` was tested. Which Protein-DNA complex formation did it give?
Answer: 42.2%

Question: Which Protein-DNA complex formation does the source give for `COc1cc([C@@H]2c3cc4c(cc3[C@@H](NC(=O)c3cccc(N)c3)[C@H]3COC(=O)[C@H]23)OCO4)cc(OC)c1O` here?
Answer: 149%

Question: `COc1cc([C@@H]2c3cc4c(cc3[C@@H](Nc3cc(OC)c(OC)c(OC)c3)[C@H]3COC(=O)[C@H]23)OCO4)cc(OC)c1O` was tested. Which Protein-DNA complex formation did it give?
Answer: 47%

Question: For `COc1cc([C@@H]2c3cc4c(cc3[C@@H](NC(=O)c3ccc(N)cc3)[C@H]3COC(=O)[C@H]23)OCO4)cc(OC)c1O`, which Protein-DNA complex formation is on record?
Answer: 120%

Question: Which Protein-DNA complex formation does the source give for `COc1cc([C@@H]2c3cc4c(cc3[C@@H](Nc3ccc(O)cc3)[C@H]3COC(=O)[C@H]23)OCO4)cc(OC)c1O` here?
Answer: 211%

Question: With `COc1cc([C@@H]2c3cc4c(cc3[C@@H](NC(=O)c3cccc([N+](=O)[O-])c3)[C@H]3COC(=O)[C@H]23)OCO4)cc(OC)c1O` as the compound, how does the Protein-DNA complex formation read?
Answer: 86%

Question: For `COc1cc([C@@H]2c3cc4c(cc3[C@@H](NC(=O)c3ccccc3)[C@H]3COC(=O)[C@H]23)OCO4)cc(OC)c1O`, which Protein-DNA complex formation is on record?
Answer: 177%

Question: `COc1cc([C@@H]2c3cc4c(cc3[C@@H](Nc3ccc(Oc5ccccc5)cc3)[C@H]3COC(=O)[C@H]23)OCO4)cc(OC)c1O` was tested. Which Protein-DNA complex formation did it give?
Answer: 97%

Question: `COc1cc([C@@H]2c3cc4c(cc3[C@@H](NCc3ccccc3F)[C@H]3COC(=O)[C@H]23)OCO4)cc(OC)c1O` was tested. Which Protein-DNA complex formation did it give?
Answer: 126%

Question: For `COc1cc([C@@H]2c3cc4c(cc3[C@@H](NCCCN(C)C)[C@H]3COC(=O)[C@H]23)OCO4)cc(OC)c1O`, which Protein-DNA complex formation is on record?
Answer: 186% and 179%

Question: Which Protein-DNA complex formation does the source give for `COc1cc([C@@H]2c3cc4c(cc3[C@@H](Nc3cc(N)ccc3O)[C@H]3COC(=O)[C@H]23)OCO4)cc(OC)c1O` here?
Answer: 11%

Question: For `COc1cc([C@@H]2c3cc4c(cc3[C@@H](Nc3ccccc3)[C@H]3COC(=O)[C@H]23)OCO4)cc(OC)c1O`, which Protein-DNA complex formation is on record?
Answer: 243%

Question: How did the Protein-DNA complex formation turn out when `COc1cc([C@@H]2c3cc4c(cc3[C@@H](Nc3ccc(C#N)cc3)[C@H]3COC(=O)[C@H]23)OCO4)cc(OC)c1O` was run?
Answer: 211%
